Test results from ChEMBL document CHEMBL1133404, “Synthesis and biological activities of NB-506 analogues modified at the glucose group” (Bioorg Med Chem Lett, 2000).

Assays:
[1] = test system: P388; assay: The compound was tested for the cytotoxic activity against murine leukemia cells (P388); format: functional, cell-based; settings: Mus musculus
Summary of the method: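 The murine leukemia P388 cell line was used. Cytotoxicity was read out by a colorimetric tetrazolium–formazan assay.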

[2] = target: Protein kinase C (PKC); assay: Inhibitory effect on protein kinase C using histone II-As as substrate; format: protein assay
[3] = target: T1, DNA topoisomerase 1 (Homo sapiens, UniProt P11387); assay: Inhibitory effect on topoisomerase-1 mediated DNA cleavage using supercoiled pBR322 plasmid DNA; format: functional
T1 sequence (P11387 whole entry): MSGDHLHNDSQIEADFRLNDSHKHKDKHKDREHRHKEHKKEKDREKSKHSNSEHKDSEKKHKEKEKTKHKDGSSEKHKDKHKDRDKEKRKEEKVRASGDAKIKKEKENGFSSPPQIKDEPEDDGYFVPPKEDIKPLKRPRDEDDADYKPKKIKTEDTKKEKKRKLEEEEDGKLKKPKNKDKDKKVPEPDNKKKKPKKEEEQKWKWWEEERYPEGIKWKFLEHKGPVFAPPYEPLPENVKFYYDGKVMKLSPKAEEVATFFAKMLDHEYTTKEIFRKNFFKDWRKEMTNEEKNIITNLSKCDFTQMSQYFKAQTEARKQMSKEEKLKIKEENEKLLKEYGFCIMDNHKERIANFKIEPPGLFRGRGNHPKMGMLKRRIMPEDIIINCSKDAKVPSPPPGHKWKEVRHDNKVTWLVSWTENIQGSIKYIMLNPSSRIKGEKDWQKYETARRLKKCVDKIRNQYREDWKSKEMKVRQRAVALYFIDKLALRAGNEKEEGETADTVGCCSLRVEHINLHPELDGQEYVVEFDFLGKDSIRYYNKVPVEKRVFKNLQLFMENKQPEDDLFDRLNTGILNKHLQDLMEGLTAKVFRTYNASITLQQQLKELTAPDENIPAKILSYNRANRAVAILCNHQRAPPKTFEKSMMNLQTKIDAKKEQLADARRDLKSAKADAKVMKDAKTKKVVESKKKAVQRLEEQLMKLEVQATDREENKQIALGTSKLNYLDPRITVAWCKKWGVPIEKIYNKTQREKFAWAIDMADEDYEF

[4] = test system: MKN-45; assay: Tested for cytotoxic activity against human stomach cancer cells (MKN-45); format: functional, cell-based
Summary of the method: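 The human stomach cancer MKN-45 cell line was used. Cytotoxicity was read out by a colorimetric tetrazolium–formazan assay and by sulforhodamine B dye staining.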

[5] = target: DNA topoisomerase II (Homo sapiens, UniProt P11388+Q02880); assay: Tested for inhibitory effect on topoisomerase-2 mediated DNA cleavage using super coiled pBR322 plasmid DNA; format: functional
[6] = test system: P388; assay: Compound was tested for the effect on the formation of protein-DNA complex in P388 cells investigated by the K+/SDS method; format: functional, Mus musculus
Summary of the method: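 Formation of topoisomerase–DNA (protein–DNA) complexes was measured in murine leukemia P388 cells by K+/SDS precipitation. Activity was reported as EC200.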

[7] = species: Mus sp.; assay: Tested for toxicity in mice; format: organism-based; settings: in vivo
Summary of the method: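 Nude mice bearing subcutaneous MKN-45 human stomach cancer flank xenografts; dosing intravenous five times/week for 2 weeks, starting once tumors reached 0.2 cm³ or larger. Toxicity expressed as LD₁₀, the approximate dose lethal to 10% of animals on this schedule.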

[8] = test system: MKN-45; assay: Ratio of compound toxicity to that of anticancer activity against human stomach cancer cells MKN-45 in mice; format: functional
Summary of the method: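 MKN-45 human stomach cancer cells were implanted subcutaneously in a side flank of nude mice. Dosing began once tumors reached 0.2 cm³ or larger and was given intravenously five times per week for 2 weeks. GID75 is the approximate dose giving 75% tumor growth inhibition. LD10 is the approximate 10% lethal dose on the same schedule. Safety margin is LD10/GID75.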

[9] = test system: MKN-45; assay: Inhibitory activity against human stomach cancer cells MKN-45 in nude mice after intravenous dose

Row | SMILES | IC50 [1] [nM] | IC50 [2] [nM] | EC50 [3] [nM] | IC50 [4] [nM] | EC50 [5] [nM] | EC200 [6] [nM] | LD10 [7] [mg m**-2] | Saftey margin [8] | GID75 [9] [mg m**-2]
1 | O=C1c2c(c3c4ccc(O)cc4n([C@@H]4O[C@H](CO)[C@@H](O)[C@@H]4O)c3c3[nH]c4cc(O)ccc4c23)C(=O)N1NC(CO)CO | 5.3 | 120000 | 32 | 93 | > 50000 | 430 |  |  | 
2 | O=C1c2c(c3c4ccc(O)cc4n([C@H]4O[C@H](CO)[C@H](O)[C@H]4O)c3c3[nH]c4cc(O)ccc4c23)C(=O)N1NC(CO)CO | 12 | > 200000 | 17 | 68 | > 50000 | 400 |  |  | 
3 | C[C@H]1O[C@@H](n2c3cc(O)ccc3c3c4c(c5c6ccc(O)cc6[nH]c5c32)C(=O)N(NC(CO)CO)C4=O)[C@H](O)[C@@H](O)[C@@H]1O | 3 | 60000 | 140 | 38 | > 50000 | 6500 |  |  | 
4 | O=C1c2c(c3c4ccc(O)cc4n([C@@H]4O[C@H](CO)[C@H](O)[C@H]4O)c3c3[nH]c4cc(O)ccc4c23)C(=O)N1NC(CO)CO | 0.96 | > 200000 | 17 | 6 | > 50000 | 60 | 420 | 1.4 | 300
5 | O=C1c2c(c3c4ccc(O)cc4n([C@@H]4O[C@H](CO)[C@@H](O)[C@H]4O)c3c3[nH]c4cc(O)ccc4c23)C(=O)N1NC(CO)CO | 1.8 | 20000 | 8 | 50 | > 50000 | 32 | 570 | 2 | 290
6 | O=C1c2c(c3c4ccc(O)cc4n([C@@H]4O[C@@H](C(O)CO)[C@@H](O)[C@H]4O)c3c3[nH]c4cc(O)ccc4c23)C(=O)N1NC(CO)CO (stereo partly drawn) | 14 | > 200000 | 20 | 29 | > 50000 | 1700 |  |  | 
7 | O=C1c2c(c3c4ccc(O)cc4n([C@H]4O[C@H](CO)[C@@H](O)[C@H]4O)c3c3[nH]c4cc(O)ccc4c23)C(=O)N1NC(CO)CO | 19 | 21000 | 30 | 130 | > 50000 | 450 | 1000 | 1.9 | 540
8 | O=C1c2c(c3c4ccc(O)cc4n([C@@H]4O[C@H](CO)[C@@H](O[C@H]5O[C@H](CO)[C@@H](O)[C@H](O)[C@H]5O)[C@H](O)[C@H]4O)c3c3[nH]c4cc(O)ccc4c23)C(=O)N1NC(CO)CO | 3.5 | > 200000 | > 3000 | 73 | > 50000 | >10000 |  |  | 
9 | O=C1c2c(c3c4ccc(O)cc4n([C@H]4C[C@H](O)[C@@H](CO)O4)c3c3[nH]c4cc(O)ccc4c23)C(=O)N1NC(CO)CO | 4.4 | 3000 | 25 | 45 | > 50000 | 170 |  |  | 
10 | O=C1c2c(c3c4ccc(O)cc4n([C@@H]4OC[C@@H](O)[C@H]4O)c3c3[nH]c4cc(O)ccc4c23)C(=O)N1NC(CO)CO | 2.4 | 12000 | 40 | 37 |  |  |  |  | 
11 | O=C1c2c(c3c4ccc(O)cc4n([C@@H]4C[C@@H](O)[C@H](O)[C@@H](CO)O4)c3c3[nH]c4cc(O)ccc4c23)C(=O)N1NC(CO)CO | 16 | 150000 | 130 | 33 | > 50000 | 1200 |  |  | 
